# Assay results: ChEMBL document CHEMBL4414574, “Structure-Based Discovery and Development of a Series of Potent and Selective Bromodomain and Extra-Terminal Protein Inhibitors” (J Med Chem, 2019)
# pIC50: −log10 of the molar value. Activity calls are given as the source filed them. No cut-off for these calls is given here.
# Experiments:
# [1] = biological target: Histone acetyltransferase p300 (Homo sapiens) (UniProt Q09472); assay: Inhibition of EP300 (unknown origin) at 1 uM
# In short: (§1)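 Bromodomain binding panel (32 bromodomains) screened at 1 μM; primary binding read-out reported as percent of control, lower values meaning stronger binding.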
# [2] = biological target: Bromodomain-containing protein 2 (Homo sapiens) (UniProt P25440); assay: Inhibition of BRD2 bromodomain 1 (unknown origin)
# Bromodomain-containing protein 2 (Homo sapiens), sequence (P25440 whole entry, looked up): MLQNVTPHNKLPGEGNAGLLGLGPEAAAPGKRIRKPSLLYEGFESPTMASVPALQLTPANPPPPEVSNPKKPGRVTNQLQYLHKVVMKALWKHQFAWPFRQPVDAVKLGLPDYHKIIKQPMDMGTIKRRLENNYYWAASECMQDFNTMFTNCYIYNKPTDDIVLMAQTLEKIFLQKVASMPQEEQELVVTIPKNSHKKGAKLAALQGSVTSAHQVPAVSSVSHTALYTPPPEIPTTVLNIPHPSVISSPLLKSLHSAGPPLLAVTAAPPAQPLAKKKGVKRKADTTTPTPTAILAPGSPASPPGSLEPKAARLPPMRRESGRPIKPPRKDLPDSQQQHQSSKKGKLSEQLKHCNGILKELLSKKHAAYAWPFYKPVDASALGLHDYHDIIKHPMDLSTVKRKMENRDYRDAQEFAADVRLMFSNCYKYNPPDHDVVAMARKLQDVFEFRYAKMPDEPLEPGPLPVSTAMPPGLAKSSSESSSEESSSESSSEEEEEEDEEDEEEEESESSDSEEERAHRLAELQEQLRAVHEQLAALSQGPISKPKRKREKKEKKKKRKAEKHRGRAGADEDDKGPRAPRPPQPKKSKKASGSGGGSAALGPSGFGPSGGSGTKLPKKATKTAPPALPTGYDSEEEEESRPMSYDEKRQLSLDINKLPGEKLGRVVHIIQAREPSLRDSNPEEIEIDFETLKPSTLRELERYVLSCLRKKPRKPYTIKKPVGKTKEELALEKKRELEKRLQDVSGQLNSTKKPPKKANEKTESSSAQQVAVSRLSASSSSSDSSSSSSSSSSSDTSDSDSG
# [3] = biological target: T1, Bromodomain-containing protein 4 (Homo sapiens, UniProt O60885); assay: Inhibition of BRD4 bromodomain 1 (unknown origin)
# In short: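 BRD4 BD1 (His6-tagged, E. coli BL21(DE3)-expressed, Ni-NTA purified) at 10 nM with 5 nM FITC-labelled (+)-JQ1 tracer; 50 mM HEPES pH 7.4, 150 mM NaCl, 0.5 mM CHAPS, DMSO 2‰ final; graded inhibitor; 4 h dark equilibration at room temperature; fluorescence anisotropy read (ex 485/em 530 nm). IC50 from two independent experiments in duplicate, mean ± SEM.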
# [4] = biological target: T1, Bromodomain-containing protein 4; assay: Inhibition of BRD4 bromodomain 2 (unknown origin)
# [5] = biological target: Bromodomain-containing protein 2 (Homo sapiens) (UniProt P25440); assay: Inhibition of BRD2 bromodomain 2 (unknown origin); in short: as §1
# [6] = biological target: T1, Bromodomain-containing protein 4; assay: Displacement of 5-FITC labelled (+)-JQ1 from His6-tagged human BRD4 bromodomain 1 expressed in Escherichia coli BL21(DE3) )-codon plus-RIL cells incubated for 4 hrs in dark condition by fluorescence anisotropy binding assay
# [7] = tested on: MM1.S; assay: Antiproliferative activity against human MM1S cells after 72 hrs by CCK8 or SRB assay; format: functional, cell-based
# In short: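 IC50 against MM.1S cell proliferation was taken as the mean of three independent experiments, each run in triplicate, reported with SEM.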
# [8] = AUC (0 to infinity) in ICR mouse at 10 mg/kg, po administered via gavage measured after 0.25 to 24 hrs by UPLC/MS analysis; format: ADME, organism-based; parameters: dose 10 mg/kg, route oral, time infinity; conditions: in vivo
# In short: (§2)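 Male ICR mice were dosed orally in 1% DMSO/0.5% HPMC vehicle. Plasma (and brain, where stated) concentrations gave Tmax, Cmax, T1/2, AUC0-t and AUC0-inf.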
# [9] = Tmax in ICR mouse at 10 mg/kg, po administered via gavage measured after 0.25 to 24 hrs by UPLC/MS analysis; format: ADME, organism-based; conditions: in vivo
# In short: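 Male ICR mice dosed orally (3, 10 or 100 mg/kg, per line) in 1% DMSO/0.5% HPMC vehicle; plasma drug levels measured.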
# [10] = AUC (0 to t) in ICR mouse at 10 mg/kg, po administered via gavage measured after 0.25 to 24 hrs by UPLC/MS analysis; format: ADME, organism-based; parameters: time 0.25-24 hr, dose 10 mg/kg, route oral; conditions: in vivo; in short: as §2
# [11] = Half life in ICR mouse at 10 mg/kg, po administered via gavage measured after 0.25 to 24 hrs by UPLC/MS analysis; format: ADME, organism-based; conditions: in vivo
# In short: (§3)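 Male ICR mice dosed orally in 1% DMSO/0.5% HPMC vehicle; plasma or brain drug levels used to derive Tmax, Cmax, AUC0-t, AUC0-inf and T1/2.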
# [12] = Cmax in ICR mouse at 10 mg/kg, po administered via gavage measured after 0.25 to 24 hrs by UPLC/MS analysis; format: ADME, organism-based; parameters: dose 10 mg/kg, route oral; conditions: in vivo; in short: as §3
# [13] = tested on: MV4-11; assay: Antiproliferative activity against human MV4-11 cells after 72 hrs by CCK8 or SRB assay; format: functional, cell-based
# [14] = tested on: KG-1; assay: Antiproliferative activity against human KG1 cells after 72 hrs by CCK8 or SRB assay; format: functional, cell-based
# [15] = tested on: SK-OV-3; assay: Antiproliferative activity against human SKOV3 cells after 72 hrs by CCK8 or SRB assay; format: functional, cell-based
# [16] = tested on: MDA-MB-436; assay: Antiproliferative activity against human MDA-MB-436 cells after 72 hrs by CCK8 or SRB assay; format: functional, cell-based
# [17] = tested on: A549; assay: Antiproliferative activity against human A549 cells after 72 hrs by CCK8 or SRB assay; format: functional, cell-based
# [18] = tested on: AGS; assay: Antiproliferative activity against human AGS cells after 72 hrs by CCK8 or SRB assay; format: functional, cell-based
# [19] = tested on: MDA-MB-468; assay: Antiproliferative activity against human MDA-MB-468 cells after 72 hrs by CCK8 or SRB assay; format: functional, cell-based
# [20] = tested on: HT-29; assay: Antiproliferative activity against human HT-29 cells after 72 hrs by CCK8 or SRB assay; format: functional, cell-based
# [21] = tested on: NCI-H1299; assay: Antiproliferative activity against human NCI-H1299 cells after 72 hrs by CCK8 or SRB assay; format: functional, cell-based
# [22] = species on record: Homo sapiens; assay: Antiproliferative activity against human TY82 cells after 72 hrs by CCK8 or SRB assay; format: functional, cell-based
# [23] = tested on: HuTu80; assay: Antiproliferative activity against human HuTu 80 cells after 72 hrs by CCK8 or SRB assay; format: functional, cell-based
# [24] = tested on: NCI-H522; assay: Antiproliferative activity against human NCI-H522 cells after 72 hrs by CCK8 or SRB assay; format: functional, cell-based
# [25] = tested on: RKO; assay: Antiproliferative activity against human RKO cells after 72 hrs by CCK8 or SRB assay; format: functional, cell-based
# [26] = tested on: SW-620; assay: Antiproliferative activity against human SW620 cells after 72 hrs by CCK8 or SRB assay; format: functional, cell-based
# [27] = tested on: Hep 3B2; assay: Antiproliferative activity against human Hep3B cells after 72 hrs by CCK8 or SRB assay; format: functional, cell-based
# [28] = tested on: BT-549; assay: Antiproliferative activity against human BT549 cells after 72 hrs by CCK8 or SRB assay; format: functional, cell-based
# Histone acetyltransferase p300 (Homo sapiens), sequence (Q09472 whole entry): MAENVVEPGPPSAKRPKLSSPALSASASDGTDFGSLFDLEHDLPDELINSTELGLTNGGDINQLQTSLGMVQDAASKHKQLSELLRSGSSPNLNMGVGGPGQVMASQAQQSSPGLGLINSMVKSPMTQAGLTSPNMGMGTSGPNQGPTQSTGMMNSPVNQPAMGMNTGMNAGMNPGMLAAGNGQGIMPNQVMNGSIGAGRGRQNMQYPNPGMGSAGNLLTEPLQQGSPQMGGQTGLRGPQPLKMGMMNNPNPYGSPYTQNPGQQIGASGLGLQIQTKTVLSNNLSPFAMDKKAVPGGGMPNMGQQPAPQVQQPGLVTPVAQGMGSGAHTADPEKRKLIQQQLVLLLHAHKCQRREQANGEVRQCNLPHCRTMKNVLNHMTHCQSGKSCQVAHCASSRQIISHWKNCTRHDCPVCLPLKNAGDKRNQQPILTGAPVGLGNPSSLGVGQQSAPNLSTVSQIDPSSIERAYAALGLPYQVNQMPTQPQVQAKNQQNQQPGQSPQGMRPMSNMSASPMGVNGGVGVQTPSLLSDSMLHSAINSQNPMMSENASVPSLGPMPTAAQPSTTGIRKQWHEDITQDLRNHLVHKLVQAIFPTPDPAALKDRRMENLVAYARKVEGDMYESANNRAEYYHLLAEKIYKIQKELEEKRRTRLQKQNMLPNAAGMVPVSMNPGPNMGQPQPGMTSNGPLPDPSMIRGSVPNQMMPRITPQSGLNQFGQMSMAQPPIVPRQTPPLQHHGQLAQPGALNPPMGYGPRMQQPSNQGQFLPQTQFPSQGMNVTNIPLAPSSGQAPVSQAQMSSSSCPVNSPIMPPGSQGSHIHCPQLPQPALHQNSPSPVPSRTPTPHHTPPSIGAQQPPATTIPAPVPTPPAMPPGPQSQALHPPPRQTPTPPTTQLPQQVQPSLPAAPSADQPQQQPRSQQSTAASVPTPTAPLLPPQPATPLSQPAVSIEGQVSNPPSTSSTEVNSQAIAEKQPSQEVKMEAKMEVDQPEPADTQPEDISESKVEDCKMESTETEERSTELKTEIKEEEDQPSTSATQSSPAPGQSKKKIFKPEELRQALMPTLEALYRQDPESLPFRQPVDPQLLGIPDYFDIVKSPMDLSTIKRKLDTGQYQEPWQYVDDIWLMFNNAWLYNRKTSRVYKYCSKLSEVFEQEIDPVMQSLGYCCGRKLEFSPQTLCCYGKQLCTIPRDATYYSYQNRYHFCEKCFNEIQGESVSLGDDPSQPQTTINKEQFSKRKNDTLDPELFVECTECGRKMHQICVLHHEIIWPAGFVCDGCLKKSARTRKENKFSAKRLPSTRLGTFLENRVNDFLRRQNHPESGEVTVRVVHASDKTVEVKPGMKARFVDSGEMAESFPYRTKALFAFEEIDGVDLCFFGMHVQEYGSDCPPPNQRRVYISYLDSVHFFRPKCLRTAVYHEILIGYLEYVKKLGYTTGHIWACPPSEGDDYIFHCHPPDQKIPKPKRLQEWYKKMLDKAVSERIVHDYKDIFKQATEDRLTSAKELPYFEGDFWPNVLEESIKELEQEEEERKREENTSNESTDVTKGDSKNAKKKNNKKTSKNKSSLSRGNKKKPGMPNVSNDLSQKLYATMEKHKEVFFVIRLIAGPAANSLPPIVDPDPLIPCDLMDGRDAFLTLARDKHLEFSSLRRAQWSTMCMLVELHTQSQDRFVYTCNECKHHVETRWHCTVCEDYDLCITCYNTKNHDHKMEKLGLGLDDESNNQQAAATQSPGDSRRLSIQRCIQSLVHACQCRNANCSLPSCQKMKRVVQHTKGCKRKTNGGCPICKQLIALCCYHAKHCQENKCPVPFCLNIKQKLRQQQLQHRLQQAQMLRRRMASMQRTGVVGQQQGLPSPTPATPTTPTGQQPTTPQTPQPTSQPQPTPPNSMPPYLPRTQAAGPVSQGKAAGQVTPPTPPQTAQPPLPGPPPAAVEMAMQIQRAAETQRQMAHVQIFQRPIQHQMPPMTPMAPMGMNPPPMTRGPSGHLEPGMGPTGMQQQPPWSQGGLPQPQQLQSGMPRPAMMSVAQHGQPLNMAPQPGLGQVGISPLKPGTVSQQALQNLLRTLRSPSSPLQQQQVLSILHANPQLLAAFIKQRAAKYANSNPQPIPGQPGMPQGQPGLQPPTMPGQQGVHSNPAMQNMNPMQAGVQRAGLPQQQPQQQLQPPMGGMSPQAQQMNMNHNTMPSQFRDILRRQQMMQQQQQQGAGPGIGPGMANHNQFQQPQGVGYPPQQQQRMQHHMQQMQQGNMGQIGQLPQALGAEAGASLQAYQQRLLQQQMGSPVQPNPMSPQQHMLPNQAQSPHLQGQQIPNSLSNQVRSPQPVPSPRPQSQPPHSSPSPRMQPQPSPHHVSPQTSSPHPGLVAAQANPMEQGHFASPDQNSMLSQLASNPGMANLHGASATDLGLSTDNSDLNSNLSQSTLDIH
compound,measurement,setting,value
Cc1ccc(-n2nc(C(=O)N3CCN4CCCC4C3)nc2-c2ccc3c(c2)N(C2CCCC2)[C@H](C)C(=O)N3C)cc1 (stereo partly drawn),inhibition,[1],inactive
same,inhibition activity call (active/inactive),[2],Active
same,inhibition,[3],Active
same,inhibition,[4],Active
same,inhibition,[5],Active
same,pIC50,[6],8.06
same,pIC50,[7],8.19
Cc1ccc(-n2nc(C(=O)N3CCN(C(C)C)CC3)nc2-c2ccc3c(c2)N(C2CCCC2)[C@H](C)C(=O)N3C)cc1,pIC50,[6],8.32
same,pIC50,[7],6.90
Cc1ccc(-n2nc(C(=O)N(C)CCN(C)C)nc2-c2ccc3c(c2)N(C2CCCC2)[C@H](C)C(=O)N3C)cc1,inhibition,[1],inactive
same,inhibition activity call (active/inactive),[2],Active
same,inhibition,[3],Active
same,inhibition,[4],Active
same,inhibition,[5],Active
same,pIC50,[6],8.15
same,pIC50,[7],7.79
C[C@@H]1C(=O)N(C)c2ccc(-c3nc(C(=O)N4CCN(C)CC4)nn3-c3ccc(Cl)cc3)cc2N1C1CCCC1,pIC50,[6],8.17
same,pIC50,[7],7.31
C[C@@H]1C(=O)N(C)c2ccc(-c3nc(C(=O)N4CCN(C)CC4)nn3-c3ccccc3)cc2N1C1CCCC1,pIC50,[6],8.15
same,pIC50,[7],7.22
Cc1ccc(-n2nc(C(=O)N3C[C@@H](N)C4(CC4)C3)nc2-c2ccc3c(c2)N(C2CCCC2)[C@H](C)C(=O)N3C)cc1,pIC50,[6],8.21
same,pIC50,[7],7.36
Cc1ccc(N2C(=O)CSC2c2ccc3c(c2)N(C2CC2)C(C)C(=O)N3C)cc1 (stereo not drawn),pIC50,[6],6.85
Cc1ccc(-n2nc(C(=O)N3CCC4(CCOC4)CC3)nc2-c2ccc3c(c2)N(C2CCCC2)[C@H](C)C(=O)N3C)cc1,pIC50,[6],8.10
same,pIC50,[7],6.31
CCN1CCN(C(=O)c2nc(-c3ccc4c(c3)N(C3CCCC3)[C@H](C)C(=O)N4C)n(-c3ccc(C)cc3)n2)CC1,pIC50,[6],8.24
same,pIC50,[7],7.60
Cc1ccc(-n2nc(C(=O)N3CCN(C)CC3)nc2-c2ccc3c(c2)N(C2CCCC2)[C@H](C)C(=O)N3C)c(C)c1,pIC50,[6],8.35
same,pIC50,[7],7.75
Cc1ccc(-n2nnnc2-c2ccc3c(c2)N(C2CCCC2)C(C)C(=O)N3C)cc1 (stereo not drawn),pIC50,[6],8.02
same,pIC50,[7],5.91
Cc1ccc(-n2nc(C(=O)N3C[C@@H](NC(=O)OC(C)(C)C)C4(CC4)C3)nc2-c2ccc3c(c2)N(C2CCCC2)[C@H](C)C(=O)N3C)cc1,pIC50,[6],8.02
same,pIC50,[7],6.31
Cc1ccc(-n2nc(C(=O)N3CCN(C)CC3)nc2-c2ccc3c(c2)N(C2CCCC2)[C@H](C)C(=O)N3C)cc1F,AUC(0-inf),[8],8360 ng·h/mL
same,inhibition,[1],inactive
same,Tmax,[9],18 min
same,AUC(0-t),[10],8150 ng·h/mL
same,half-life,[11],90 min
same,inhibition activity call (active/inactive),[2],Active
same,inhibition,[3],Active
same,inhibition,[4],Active
same,Cmax,[12],4970 ng/mL
same,inhibition,[5],Active
same,pIC50,[6],8.38
same,pIC50,[7],7.89
Cc1ccc(-n2nnnc2-c2ccc3c(c2)N(C2CC2)C(C)C(=O)N3C)cc1 (stereo not drawn),pIC50,[6],7.84
same,pIC50,[7],7.32
Cc1onc(-c2ccccc2)c1-c1ccc2c(c1)N(C1CCCC1)[C@H](C)C(=O)N2C,pIC50,[6],7.00
Cc1ccc(-n2nc(C(=O)N3CCN(C4CC4)CC3)nc2-c2ccc3c(c2)N(C2CCCC2)[C@H](C)C(=O)N3C)cc1,pIC50,[6],8.23
same,pIC50,[7],7.06
Cc1ccc(-n2nc(C(=O)N3C4CCC3CN(C)C4)nc2-c2ccc3c(c2)N(C2CCCC2)[C@H](C)C(=O)N3C)cc1,inhibition,[1],inactive
same,inhibition activity call (active/inactive),[2],Active
same,inhibition,[3],Active
same,inhibition,[4],Active
same,inhibition,[5],Active
same,pIC50,[6],8.18
same,pIC50,[7],8.10
Cc1ccc(-n2nc(C(=O)N3CCC4(CCCC4)CC3)nc2-c2ccc3c(c2)N(C2CCCC2)[C@H](C)C(=O)N3C)cc1,pIC50,[6],7.57
same,pIC50,[7],5.62
Cc1ccc(-n2nc(C(=O)N3CC4CCC(C3)N4C)nc2-c2ccc3c(c2)N(C2CCCC2)[C@H](C)C(=O)N3C)cc1,inhibition,[1],inactive
same,inhibition activity call (active/inactive),[2],Active
same,inhibition,[3],Active
same,inhibition,[4],Active
same,inhibition,[5],Active
same,pIC50,[6],8.34
same,pIC50,[7],8.00
Cc1ccc(-n2nc(C(=O)N3CCCN(C)CC3)nc2-c2ccc3c(c2)N(C2CCCC2)[C@H](C)C(=O)N3C)cc1,inhibition,[1],inactive
same,inhibition activity call (active/inactive),[2],Active
same,inhibition,[3],Active
same,inhibition,[4],Active
same,inhibition,[5],Active
same,pIC50,[7],8.10
Cc1sc2c(c1C)C(c1ccc(Cl)cc1)=N[C@@H](CC(=O)OC(C)(C)C)c1nnc(C)n1-2,Activity,[13],Active
same,Activity,[14],Active
same,Activity,[15],Active
same,Activity,[16],Active
same,Activity,[17],Active
same,Activity,[18],Active
same,Activity,[19],Active
same,Activity,[20],Active
same,Activity,[21],Active
same,Activity,[22],Active
same,Activity,[23],Active
same,Activity,[24],Active
same,Activity,[25],Active
same,Activity,[26],Active
same,Activity,[27],Active
same,Activity,[28],Active
